ChEMBL document CHEMBL1127591, “Novel prodrugs of alkylating agents derived from 2-fluoro- and 3-fluorobenzoic acids for antibody-directed enzyme prodrug therapy” (J Med Chem, 1994)

Experiments:
[1] = system: LS174T; experiment: Compound was evaluated for its cytotoxicity without carboxypeptidase G2 in the colorectal cell line LS174T for 1 hour; assay type: functional, cell-based; details: Homo sapiens
Summary of the method: (§1)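 LS174T cells (2.5 × 10³/well) in DMEM + 10% FCS, 5% CO2, 37 °C. Exposed once for 1 h to six concentrations (1–800 μM), with or without CPG2 (6 units/mL final). Compounds and enzyme were freshly prepared. Cells washed three times, regrown 6 days, then fixed and stained. Viable-cell protein read by sulforhodamine B against untreated controls. Octuplicate wells.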

[2] = Chemical half-life in percholate at 37 degree was determined; assay type: ADME; details: perchlorate solution
Summary of the method: (§2)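 Sodium perchlorate (0.1 M) at 37 °C. Hydrolysis was followed to effective completion by titrating the released acid with 0.01 M NaOH under N2 on an automatic titrator held at pH 7.4. Each compound was run at least twice, and t1/2 is the mean of all determinations.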

[3] = system: LS174T; experiment: Compound was evaluated for its cytotoxicity with carboxypeptidase G2 in the colorectal cell line LS174T for 1 hour; assay type: functional, cell-based; details: Homo sapiens; summary of the method: as §1
[4] = Kinetics of potential prodrugs as substrates for carboxypeptidase G2 was determined and reported as apparent second order constant; assay type: ADME
Summary of the method: (§3)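 CPG2 cleavage of the benzoylglutamate amide bond in 100 mM Tris/HCl pH 7.3 with 260 μM ZnCl2 at 37 °C in a thermostated spectrophotometer. Absorbance fall was read at the wavelength of maximal prodrug–parent difference, chosen from 240–400 nm scans. Substrate 0.1–100 μM, CPG2 (0.01–1.0 unit) held constant per run. Michaelis–Menten fit. Duplicates.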

[5] = Kinetics of potential prodrugs as substrates for carboxypeptidase G2 was determined and reported as first order constant; assay type: ADME; summary of the method: as §3
[6] = Kinetics of potential prodrugs as substrates for carboxypeptidase G2 was determined and reported as Michaelis-Menten constant; assay type: ADME; summary of the method: as §3
[7] = Chemical half-life in percholate at 37 degree Centigrade; assay type: ADME; details: perchlorate solution; summary of the method: as §2

CS(=O)(=O)OCCN(CCCl)c1ccc(C(=O)O)cc1
IC50 [1]: 185 µM | half-life [2]: 0.967 h

CS(=O)(=O)OCCN(CCCl)c1ccc(C(=O)N[C@@H](CCC(=O)O)C(=O)O)cc1
IC50 [3]: 200 µM | k cat/Km [4]: 1.71e+08 M⁻¹ s⁻¹ | k cat [5]: 583 s⁻¹ | Km [6]: 3.4 µM | half-life [2]: 16.4 h

CS(=O)(=O)OCCN(CCCl)c1ccc(C(=O)N[C@@H](CCC(=O)O)C(=O)O)c(F)c1
k cat/Km [4]: 1.9e+07 M⁻¹ s⁻¹ | k cat [5]: 213 s⁻¹ | Km [6]: 11 µM

O=C(O)CC[C@H](NC(=O)c1ccc(N(CCCl)CCCl)cc1)C(=O)O
half-life [2]: 19.3 h

CS(=O)(=O)OCCN(CCOS(C)(=O)=O)c1ccc(C(=O)N[C@@H](CCC(=O)O)C(=O)O)cc1
half-life [7]: 0.7 h

CS(=O)(=O)OCCN(CCCl)c1ccc(C(=O)N[C@@H](CCC(=O)O)C(=O)O)cc1F
k cat/Km [4]: 1.02e+08 M⁻¹ s⁻¹ | k cat [5]: 614 s⁻¹ | Km [6]: 6 µM | half-life [2]: 2.03 h

O=C(O)CC[C@H](NC(=O)c1ccc(N(CCCl)CCCl)cc1F)C(=O)O
IC50 [3]: > 800 µM | k cat/Km [4]: 3.1e+07 M⁻¹ s⁻¹ | k cat [5]: 462 s⁻¹ | IC50 [1]: > 800 µM | Km [6]: 15 µM

CS(=O)(=O)OCCN(CCCl)c1ccc(C(=O)O)c(F)c1
IC50 [1]: > 800 µM | half-life [2]: 3.2 h

CS(=O)(=O)OCCN(CCCl)c1ccc(C(=O)O)cc1F
IC50 [1]: 280 µM | half-life [2]: 0.04 h

CS(=O)(=O)OCCN(CCOS(C)(=O)=O)c1ccc(C(=O)O)cc1F
IC50 [1]: 480 µM | half-life [2]: 0.0317 h

O=C(O)CC[C@H](NC(=O)c1ccc(N(CCCl)CCCl)c(F)c1)C(=O)O
IC50 [3]: 390 µM | k cat/Km [4]: 1.03e+08 M⁻¹ s⁻¹ | k cat [5]: 1028 s⁻¹ | IC50 [1]: > 800 µM | Km [6]: 10 µM | half-life [2]: 2.45 h

CS(=O)(=O)OCCN(CCOS(C)(=O)=O)c1ccc(C(=O)N[C@@H](CCC(=O)O)C(=O)O)cc1F
k cat/Km [4]: 3.3e+07 M⁻¹ s⁻¹ | k cat [5]: 565 s⁻¹ | Km [6]: 17 µM | half-life [2]: 0.15 h
